Results from ChEMBL document CHEMBL1124185, “Studies on some derivatives of oxamniquine” (1988).

Key:
Assay type in all cases: functional
Schistosoma mansoni [1] = test: Percent [3H]uridine incorporation relative to control at 50 ug/mL against hycanthone-sensitive schistosomes (% worms surviving in culture)
Summary of the method: (§1)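 Hycanthone-sensitive Schistosoma mansoni worms exposed to compound in vitro. [3H]uridine incorporation into the worms was measured and expressed relative to untreated controls. Worm survival in culture was scored in parallel.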

Schistosoma mansoni [2] = test: Percent [3H]uridine incorporation relative to controls for a dose of 75 ug/mL against hycanthone-resistant schistosomes
Schistosoma mansoni [3] = test: Percent [3H]uridine incorporation relative to controls for a dose of 100 ug/mL against hycanthone-resistant schistosomes
Schistosoma mansoni [4] = test: Percent [3H]uridine incorporation relative to controls for a dose of 100 ug/mL against hycanthone-sensitive schistosomes.(% warms surviving in culture).; summary of the method: as §1
Schistosoma mansoni [5] = test: Percent [3H]uridine incorporation relative to controls for a dose of 50 ug/mL against hycanthone-resistant schistosomes
Schistosoma mansoni [6] = test: Percent [3H]-uridine incorporation relative to controls for a dose of 100 ug/mL against hycanthone-sensitive schistosomes (% warms surviving in culture).; summary of the method: as §1
[7] = in the assay text read “at 75 ug/mL” for “at 50 ug/mL”

SMILES	Incorporation (Schistosoma mansoni [1]; [7]) [%]	Incorporation (Schistosoma mansoni [2]) [%]	Incorporation (Schistosoma mansoni [1]) [%]	Incorporation (Schistosoma mansoni [3]) [%]	Incorporation (Schistosoma mansoni [4]) [%]	Incorporation (Schistosoma mansoni [5]) [%]	Incorporation (Schistosoma mansoni [6]) [%]
CC(C)NCC1CCc2cc(/C=N/NS(=O)(=O)c3ccc([N+](=O)[O-])cc3)c([N+](=O)[O-])cc2N1 (stereo not drawn)	49	96					
Cc1ccc(S(=O)(=O)N/N=C/c2cc3c(cc2[N+](=O)[O-])NC(CNC(C)C)CC3)cc1 (stereo not drawn)			60	100	32	102	
CNC(=O)OCc1cc2c(cc1[N+](=O)[O-])NC(CNC(C)C)CC2 (stereo not drawn)			22	100		100	21
COc1ccc(S(=O)(=O)N/N=C/c2cc3c(cc2[N+](=O)[O-])NC(CNC(C)C)CC3)cc1 (stereo not drawn)	53	106					
Cc1cc(C)c(S(=O)(=O)N/N=C/c2cc3c(cc2[N+](=O)[O-])NC(CNC(C)C)CC3)c(C)c1 (stereo not drawn)			24	100	20	100	
CC(C)NCC1CCc2cc(CO)c([N+](=O)[O-])cc2N1 (stereo not drawn) [OXAMNIQUINE]			14			97	
